# Data reported in PubChem BioAssay.
# Calls of active or inactive are those of the source.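 How the source made its calls, unless noted: active means viability loss from added drug above about 55%, and viability with drug at most 40%, in both replicates (limit read from the data, passing the limit was not always enough); inconclusive means both conditions met in only one replicate; inactive means neither replicate meets both conditions.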
# Tests used:
# [1] = Her2 expression decrease, cell viability multiplex – SKBR3 breast tumor cells, AlphaScreen, ATP viability, primary screen (AID 461;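 active means Her2 level under about 52% in both replicate screens, with viability over 70% of control, limit read from the data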;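 on Her2 level: lower value means less Her2 protein in the cells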;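 on viability: percent of carrier control wells set as 100% viability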); details: SKBR3 Her2 protein level, 18-24 h, measured here: SKBR3 viability, ATP luminescence, at 10 µM
# [2] = biological target: Receptor tyrosine-protein kinase erbB-2 (Homo sapiens) (UniProt P04626); test: as above; details: 18-24 h, at 10 µM, stronger effect = lower value
# [3] = reduced viability of SK-BR-3 breast cancer cells – cell-based, 24 h, human, pilot screen (AID 572;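 active means viability at or below 10% of carrier control in both of two separate runs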;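 further: compound exposure lasted between 18 and 24 h rather than exactly 24 h; 100% = carrier-treated control wells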); details: SK-BR-3 viability, CellTiter-Glo luminescence, at 10 µM, stronger effect = lower value
# [4] = HUVEC growth inhibition – cell-based, human, primary screen (AID 575;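 active means viability at or below 30% in both replicate assays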;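 further: 100% = median of untreated cell wells with 0.1% DMSO on each plate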); details: HUVEC proliferation, CellTiter-Glo luminescence, 72 h; at 10 µM; stronger effect = lower value
# Outline: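 System: primary human umbilical vein endothelial cells; Quantity: 1250 endothelial cells in each well; Buffer or medium: supplemented EBM, 2% fetal bovine serum; Doses: one dose, 10 µM final, 0.1% DMSO; Incubation: 72 h compound incubation; Technique: ATP-based CellTiter-Glo luminescent read; Evaluation: percent of median DMSO-control luminescence; Controls: vehicle and MePR control wells.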
# [5] = H69AR cell proliferation blockers – human, duplicate replicates, primary screen (AID 580;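 active means viability at or under a set limit in both replicates, limit being median viability minus 3 SD, cut at about 48% in these data, passing the limit was not always enough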;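 further: 100% = mean luminescence of untreated wells and 0% = no signal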); details: H69AR lung tumor cells viability, ATP luminescence, 72 h; at 10 µM; stronger effect = lower value
# [6] = MRP1 drug-resistance reversers in H69AR cells – cell-based, doxorubicin co-treatment, pilot screen (AID 601); details: CellTiter-Glo, 72 h, at 10 µM; for differential viability (reversal): stronger effect = higher value
# [7] = yeast transport mutant growth inhibition pilot in 384-well plates, post-Golgi transport modulator project (AID 636; in the data active means inhibition above about 31%); details: absorbance 615 nm, about 18 h, stronger effect = higher value
# [8] = growth suppression of yeast trafficking mutant, preliminary HTS, modulators of trafficking downstream of Golgi apparatus project, 1536-format plate, OD 615 nm (AID 637; in the data active means inhibition above about 30%); details: yeast transport mutant growth, absorbance 615 nm, 18 h; stronger effect = higher value
# [9] = H69AR cells + 2 uM doxorubicin, measured here: viability with 2 uM doxorubicin, stronger effect = lower value
# [10] = H69AR cells, compound alone cytotoxicity
# Sequence of Receptor tyrosine-protein kinase erbB-2 (Homo sapiens) (P04626 whole entry, looked up): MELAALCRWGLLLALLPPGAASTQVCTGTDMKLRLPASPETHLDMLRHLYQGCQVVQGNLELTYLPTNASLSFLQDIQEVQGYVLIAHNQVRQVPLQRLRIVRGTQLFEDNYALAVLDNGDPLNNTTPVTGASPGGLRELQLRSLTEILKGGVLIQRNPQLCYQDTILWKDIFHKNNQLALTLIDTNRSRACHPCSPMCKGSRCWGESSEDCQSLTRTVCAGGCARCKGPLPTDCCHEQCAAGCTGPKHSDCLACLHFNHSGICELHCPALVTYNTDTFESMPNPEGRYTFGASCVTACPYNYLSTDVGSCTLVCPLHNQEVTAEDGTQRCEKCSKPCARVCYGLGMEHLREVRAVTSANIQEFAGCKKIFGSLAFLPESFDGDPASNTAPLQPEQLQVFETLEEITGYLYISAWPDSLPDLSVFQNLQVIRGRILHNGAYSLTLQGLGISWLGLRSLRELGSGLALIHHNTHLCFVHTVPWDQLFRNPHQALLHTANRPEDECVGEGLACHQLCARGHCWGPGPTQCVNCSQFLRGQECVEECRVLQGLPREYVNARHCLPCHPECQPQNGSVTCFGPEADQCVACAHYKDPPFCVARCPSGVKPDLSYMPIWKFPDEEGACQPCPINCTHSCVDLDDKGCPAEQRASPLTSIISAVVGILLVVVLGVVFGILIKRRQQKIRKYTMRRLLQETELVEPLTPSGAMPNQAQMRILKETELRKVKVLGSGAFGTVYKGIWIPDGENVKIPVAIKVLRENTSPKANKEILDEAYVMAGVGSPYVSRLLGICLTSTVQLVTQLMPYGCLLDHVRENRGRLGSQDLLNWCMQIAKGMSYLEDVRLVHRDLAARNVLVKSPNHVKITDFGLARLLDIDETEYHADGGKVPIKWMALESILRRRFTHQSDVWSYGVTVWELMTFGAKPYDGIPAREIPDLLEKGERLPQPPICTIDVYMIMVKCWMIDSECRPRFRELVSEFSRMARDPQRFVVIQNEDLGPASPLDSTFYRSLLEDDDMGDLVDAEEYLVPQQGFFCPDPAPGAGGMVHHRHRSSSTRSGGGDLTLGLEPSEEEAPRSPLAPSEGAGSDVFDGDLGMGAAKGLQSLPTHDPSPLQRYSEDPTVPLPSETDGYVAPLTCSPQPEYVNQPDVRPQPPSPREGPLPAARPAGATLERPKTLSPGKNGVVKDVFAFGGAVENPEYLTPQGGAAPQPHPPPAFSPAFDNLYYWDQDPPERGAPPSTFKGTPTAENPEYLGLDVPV
SMILES,viability [1],Her2 level [2],viability [3],viability [4],viability [5],differential viability (reversal) ([6]; H69AR cells + 2 uM doxorubicin),"viability [6, 9]","viability [6, 10]",inhibition [7],inhibition [8]
O=C(c1ccccc1Br)N1CCN(c2ccccc2)CC1,85%,83.5% (inactive),85% (inactive),93.6% (inactive),102% (inactive),12.9% (inactive),88.9%,102%,-8.22% (inactive),-4.76% (inactive)
Cc1cc(C)n(C(=O)CNC(=O)C2COc3ccccc3O2)n1 (stereo not given),122%,97.5% (inactive),122% (inactive),87.2% (inactive),97.1% (inactive),3.57% (inactive),93.5%,97.1%,-4.74% (inactive),-1.59% (inactive)
CC(n1cnnn1)C12CC3CC(CC(C3)C1)C2 (stereo not given),88.5%,96% (inactive),88.5% (inactive),93.4% (inactive),96% (inactive),11.3% (inactive),84.7%,96%,-1.2% (inactive),1.97% (inactive)
O=c1sc(Nc2ccccc2)nc2ccsc12,96.5%,47% (active),96.5% (inactive),60.4% (inactive),75.9% (inactive),-2.11% (inactive),78%,75.9%,-8.16% (inactive),-3% (inactive)
COC(=O)c1ccc(CSc2nc(-c3ccc(OC)cc3)nc3c2c(=O)n(C)c(=O)n3C)o1,100%,74% (inactive),100% (inactive),85.8% (inactive),77.4% (inactive),-11.5% (inactive),89%,77.4%,-4.8% (inactive),-3.11% (inactive)
CCc1nc2sc3c(c2c(=O)o1)CCCC3,102%,81% (inactive),102% (inactive),82.1% (inactive),96.3% (inactive),-0.255% (inactive),96.6%,96.3%,-7.5% (inactive),-9.84% (inactive)
O=C(COc1ccccc1)Nc1nc2ccccc2[nH]1,91.5%,93% (inactive),91.5% (inactive),92.5% (inactive),91.5% (inactive),5.92% (inactive),85.6%,91.5%,-1.04% (inactive),-3.93% (inactive)
